Measured values taken from the RNAGym collection of RNA variant scans (doi:10.1126/science.aae0568).
This sample holds only a part of the variants without activity.

B1: tRNA (parent)
chain: GUUCCGUUGGCGUAAUGGUAACGCGUCUCCCUCCUAAGGAGAAGACUGCGGGUUCGAGUCCCGUACGGAACG

Variants of: B1
Test: yeast fitness relative to wild type (ratio to wild type); higher = fitter; tRNA-Arg(CCU), competitive growth, 37 C, YPD
Procedure, shortened: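 Gene amplicons from the start population and from each of six end populations were read by 100-nucleotide paired-end sequencing. Those end populations came from pooled Saccharomyces cerevisiae strains carrying tRNA-Arg(CCU) gene variants at the native locus, competed in YPD at 37°C for 24 hours. Fitness relative to wild type was worked out from changes in genotype frequencies. Genotypes needed ≥ 100 starting reads, and estimates < 0.5 were set to 0.5.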

Variant	yeast fitness
C5G G25C C46G U64G	≤ 0.5
G9C C11U C31A A40C A43U A65G C66G	≤ 0.5
U32G C33U A37G A43C	≤ 0.5
C4G A14G A37U G38A	≤ 0.5
C27G C34G A45G G51C A70G	≤ 0.5
C49A A70G	0.675
G25C C31U A65U	0.726
C5G U35C C49G	≤ 0.5
A15U A65U	0.775
U13C A14G	0.704
C11G C29U A69U	0.543
U2G G48A G58C A65U G67C	≤ 0.5
A14C C30U	0.622
A20C U35C G51C C60G A70U	≤ 0.5
U16A A21G C27G G68C	≤ 0.5
U7G U8G C31U U35A U47C	≤ 0.5
A14G A15U G25C C49U	0.619
C31U C33U A42C	0.562
A21C C62A	0.788
C5U U19C U26A C62A	≤ 0.5
A20C C34A C62U	≤ 0.5
U7A A15U G67A	≤ 0.5
C31G C55U	0.683
C22U	0.908

Variant	yeast fitness
U3C U32C A65U G68A	≤ 0.5
U16A G44A	0.999
A45G A70U	0.913
G17A C27G C46G A65G	≤ 0.5
A14C A37C U54C	≤ 0.5
U8A C61A G67C	0.561
U2A U28C G41C U54A G67U	≤ 0.5
C22A U26C U47C	0.541
U19A C27U	1.02
C11U U26G C30A A43C U53C C66U A70C	≤ 0.5
C11G C30G C31G U32A G56A	≤ 0.5
G12A A20C A65U	0.57
A14U C30U C34U A45U	≤ 0.5
U32C A37G C55A A65U G68C	0.575
C34U A40G U54C A57G	≤ 0.5
C22A G48A	0.826
U2C A15U C30G C55U	0.666
C34A U53C	0.559
U7A A20G C46G G63C G67C A69U	≤ 0.5
A21G C24U	0.989
G17C U19A A36C A37U C60G G67C	≤ 0.5
A20G A40G A57U A65G	≤ 0.5
U13C G67C	0.771
G38C U47G U59C	≤ 0.5

Variant	yeast fitness
G25A C31U A43C A57C	≤ 0.5
C27A C49G	0.876
A14G C29G C33U	0.55
C34U C49G G52C C55U C62G	0.75
U19C A20C C33U U35A G58A	≤ 0.5
G56C A70U	0.83
A14C C55U	0.645
A14C C55G	0.827
U19C C30U G51C	0.693
U8G A21C G56C	0.766
C11U A15G G63C C66U	≤ 0.5
C4U A36G G44C G63A	0.572
U13C C46U	0.886
U3G U8A G18C	0.63
U8A U13A A14C G56C	≤ 0.5
C4U U7A A45U A57G	≤ 0.5
U32C U35C A40G	≤ 0.5
C33G G41A G50A	0.624
G18C G48A U53G	≤ 0.5
G58C U59C A69U	0.679
U8C U16C A65G	0.707
C22U C27A G58A	0.568
C4U C5G A15C A42C	≤ 0.5
U13C A21G C31G U47C	0.555

Variant	yeast fitness
G12C C61U C66U A70C	≤ 0.5
C11A U16C C31U A69U	≤ 0.5
G9C A14G A45G	≤ 0.5
C5G C22A U26C C33G U64A G67C	0.544
C34U A36U C66U	≤ 0.5
C11G A36C G68C	≤ 0.5
C29U A36G U54C	0.542
C4G C5A A21C U54A A65U A69C	≤ 0.5
A20U C31G C55G A57U	≤ 0.5
G17A A36U C46U	≤ 0.5
A20G G23C C31U C46G	0.526
G9A C24G C49U C55G G58A	≤ 0.5
C31A G44A A57G A65C A70U	≤ 0.5
C4G U59C A69C	0.778
G10A C60G A69G	0.616
U19G C49U C62A	0.598
C4U U13A G23A A36U G39C C62A U64A	0.537
C24U C60A G63A	≤ 0.5
G9A U28G A40C A42G	0.76
G25C C29G A43C	≤ 0.5
A14G A36U A37C C49A U53G	≤ 0.5
A15U C24A C34G G39U G58C	≤ 0.5
U7A G10C C27G U32A G56A A57U	≤ 0.5
A14G A20U C29G C33U	0.543

Variant	yeast fitness
U19A A70C	1.03
C11G U16A G23C C30U C34U G67U	0.537
G25A A37C C61U	0.572
U3C A40G C46A A65G	0.763
U16C C22U A65U	≤ 0.5
C4U U13A U59A	0.811
C11A U13A A20G	0.561
U7C C33U C49U U53C	0.539
C4A C33G A57G	0.576
C29G U59G U64C	0.549
G6A G38A	0.812
U7A G50A C62U A69C	0.614
U26C A36C	0.559
U13G A40U	0.945
G17C A20U A42U G67A	≤ 0.5
U2C C29G	0.626
G25A G41A G56A	0.871
A21G C22A G56A A65C	0.528
U13A U32C G67A A70G	0.547
C5U U19G A37G C66U A69U	0.547
C24U C34G A40G	≤ 0.5
U19G A20U C27G	≤ 0.5
C11U C27G G39C	≤ 0.5
U13A A20G A21U A40U	≤ 0.5

Variant	yeast fitness
A21C U32C	0.864
U3A G6U G12C C22A	≤ 0.5
U7A G51A G52A	0.536
U16C A21U A43U C61G	≤ 0.5
C30G A37C A45G	0.633
C5U C27U U35G A36G G58C C66U	≤ 0.5
C34G C61U	0.602
U7G C11G C34U A37U C46A G51A	≤ 0.5
C31U G67U A69G	0.747
C5G U8G A43C G48A	0.547
U8A C11U A37U U64A	0.545
C22A A43G	0.809
G10A C11U A15G C30U C60G	≤ 0.5
G9A C11U G67C	0.697
C11A U16C G18C A45C A57C G68C	0.546
C46U C61G C66U A69U	≤ 0.5
U7A A20C G58A G63A	≤ 0.5
A15G G58A G63A G68C	≤ 0.5
A15G A20U C33A A36C A42U	≤ 0.5
U8C G48C G63C A70C	≤ 0.5
C4A G68U A69G	0.705
G10C C29G	≤ 0.5
G12A A15U C24G G63C	≤ 0.5
C29U G38C C46A	≤ 0.5

Variant	yeast fitness
C5G C11A C46G	0.639
A15U A21C C24G C62G	≤ 0.5
C11G C27A C31A	≤ 0.5
C11A C27U C31A	≤ 0.5
A21U A42U	0.792
U13A C22G U32C A42C G48C C55G G63A G68C	≤ 0.5
C30U U54A G63A	0.704
U3A C27U	0.853
U3A C27A A69U	0.627
U2C A40C A69C	0.633
U13C A20G A37U C61A	≤ 0.5
C11U U32A C34U	≤ 0.5
C5G U8C A20G A43U G51A A65C	≤ 0.5
G12C C24U G67C	0.536
A14G C24A C31U A40U	≤ 0.5
C5U U13A C29A C31G	≤ 0.5
U7G A20U C46G A57U A69C	0.623
U7G A37U G50C	≤ 0.5
U19C A37U C66G	≤ 0.5
U7C A21C C31A	≤ 0.5
G44C U54A C61A	0.561
C61U A65G	1.07
U19C G58A	0.961
